Reference: ChEMBL document CHEMBL3751835, “Discovery of the imidazole-derived GPR40 agonist AM-3189” (Bioorg Med Chem Lett, 2016)
pEC50: −log10 of the molar value. Active and inactive are the calls of the source. The rule behind the calls is not given here.

Columns and labels:
[1] = target: T1, Free fatty acid receptor 1 (Homo sapiens, UniProt O14842); assay: Partial agonist activity at human GPR40 expressed in CHO cells measured over 20 secs interval by luminometric analysis in presence of 0.01% human serum albumin; format: cell-based
In short: (§1)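 Aequorin chemiluminescence read-out of calcium flux in a CHO line stably transfected with human GPR40, giving EC50. Run in buffer containing 0.01% human serum albumin, or in 100% human serum to test activity with plasma proteins present.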

Pancreatic islet = assay: Induction of insulin release in human pancreatic islets; format: functional
Mus musculus = assay: Reduction of blood glucose AUC in human islet transplanted nude chimeric mouse at 100 ug/kg administered 1 hr prior to glucose challenge by OGTT; format: functional, organism-based
In short: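 Nude mice had their endogenous pancreatic β-cells ablated with streptozotocin and were rescued to euglycemia by human islets transplanted under the kidney capsule. Compound was dosed before a glucose challenge, and the glucose AUC was determined.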

[2] = target: T1, Free fatty acid receptor 1; assay: Partial agonist activity at human GPR40 expressed in CHO cells measured over 20 secs interval by luminometric analysis in presence of 100% human serum; format: cell-based; in short: as §1
[3] = target: T1, Free fatty acid receptor 1; assay: Partial agonist activity at human GPR40 expressed in CHO cells measured over 20 secs interval by luminometric analysis; format: cell-based
[4] = target: T1, Free fatty acid receptor 1; assay: Potency index , ratio of EC50 for AMG837 to EC50 for test compound for partial agonist activity at human GPR40 expressed in CHO cells measured over 20 secs interval by luminometric analysis in presence of 0.01% human serum albumin; format: cell-based

T1 sequence (O14842 whole entry): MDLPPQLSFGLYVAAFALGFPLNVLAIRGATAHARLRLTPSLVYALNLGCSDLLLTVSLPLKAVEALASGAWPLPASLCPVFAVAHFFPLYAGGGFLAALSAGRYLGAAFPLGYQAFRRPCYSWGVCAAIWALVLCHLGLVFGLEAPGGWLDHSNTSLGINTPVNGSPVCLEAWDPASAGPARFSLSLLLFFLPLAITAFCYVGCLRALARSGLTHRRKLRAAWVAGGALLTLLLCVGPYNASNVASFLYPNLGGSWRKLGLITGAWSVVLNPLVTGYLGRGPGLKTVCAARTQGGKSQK

Structure (SMILES)	pEC50 [1]	pEC50 [2]	further results
COc1ccccc1-c1cccc(COc2ccc([C@H](CC(=O)O)c3nccn3C)cc2)c1	6.39		
CC#C[C@@H](CC(=O)O)c1ccc(OCc2cccc(-c3ccc(C(F)(F)F)cc3)c2)cc1			Activity (Pancreatic islet): Active
CC[C@H](C)[C@H](NC(=O)[C@H](Cc1ccccc1)NC(=O)[C@H](CCC(=O)O)NC(=O)[C@H](CCCCN)NC(=O)[C@H](C)NC(=O)[C@H](C)NC(=O)[C@H](CCC(=O)O)NC(=O)CNC(=O)[C@H](CCC(=O)O)NC(=O)[C@H](CC(C)C)NC(=O)[C@H](Cc1ccc(O)cc1)NC(=O)[C@H](CO)NC(=O)[C@H](CO)NC(=O)[C@@H](NC(=O)[C@H](CC(=O)O)NC(=O)[C@H](CO)NC(=O)[C@@H](NC(=O)[C@H](Cc1ccccc1)NC(=O)[C@@H](NC(=O)CNC(=O)[C@H](CCC(=O)O)NC(=O)[C@H](C)NC(=O)[C@@H](N)Cc1cnc[nH]1)[C@@H](C)O)[C@@H](C)O)C(C)C)C(=O)N[C@@H](C)C(=O)N[C@@H](Cc1c[nH]c2ccccc12)C(=O)N[C@@H](CC(C)C)C(=O)N[C@H](C(=O)N[C@@H](CCCCN)C(=O)NCC(=O)N[C@@H](CCCNC(=N)N)C(=O)NCC(=O)O)C(C)C			Activity (Mus musculus): Active
Cn1ccnc1C(CC(=O)O)c1ccc(OCc2cccc(-c3ccc(C(F)(F)F)cc3)c2)cc1 (racemic)			pEC50 [3]: 6.89
O=C(O)CC(c1ccc(OCc2cccc(-c3ccc(C(F)(F)F)cc3)c2)cc1)c1ccccn1 (racemic)			pEC50 [3]: 6.48
Cc1cc(F)ccc1-c1cccc(COc2ccc([C@H](CC(=O)O)c3nccn3C)cc2)c1	7.23	4.68	
Cn1ccnc1[C@@H](CC(=O)O)c1ccc(OCc2cccc(-c3ccccc3Cl)c2)cc1	7.37	4.25	Ratio EC50 [4]: 2
O=C(O)CC(c1ccncc1)c1ccc(OCc2cccc(-c3ccc(C(F)(F)F)cc3)c2)cc1 (racemic)			pEC50 [3]: 6.72
O=C(O)CC(c1ccc(OCc2cccc(-c3ccc(C(F)(F)F)cc3)c2)cc1)c1cccs1 (racemic)			pEC50 [3]: 6.72
O=C(O)CC(c1ccccc1)c1ccc(OCc2cccc(-c3ccc(C(F)(F)F)cc3)c2)cc1 (racemic)			pEC50 [3]: 6.48
O=C(O)CC(c1ccc(OCc2cccc(-c3ccc(C(F)(F)F)cc3)c2)cc1)c1nccs1 (racemic)			pEC50 [3]: 6.92
COc1cccc(-c2cccc(COc3ccc([C@H](CC(=O)O)c4nccn4C)cc3)c2)c1	6.12		
O=C(O)CC(c1ccc(OCc2cccc(-c3ccc(C(F)(F)F)cc3)c2)cc1)c1cccnc1 (racemic)			pEC50 [3]: 6.40
Cn1ccnc1[C@@H](CC(=O)O)c1ccc(OCc2cccc(-c3ccccc3S(C)(=O)=O)c2)cc1	4.64		
Cc1ccc(F)cc1-c1cccc(COc2ccc([C@H](CC(=O)O)c3nccn3C)cc2)c1	7.44	4.38	

Continued, in another order:

pEC50 [1]	pEC50 [2]	Structure (SMILES)	further results
7.24	4.54	Cc1cccc(C)c1-c1cccc(COc2ccc([C@H](CC(=O)O)c3nccn3C)cc2)c1	
7.16	4.52	Cn1ccnc1[C@@H](CC(=O)O)c1ccc(OCc2cccc(-c3ccc(Cl)cc3Cl)c2)cc1	
6.62	4.64	Cc1cc(Cl)ccc1-c1cccc(COc2ccc([C@H](CC(=O)O)c3nccn3C)cc2)c1C	
7.21	4.66	Cc1c(Cl)cccc1-c1cccc(COc2ccc([C@H](CC(=O)O)c3nccn3C)cc2)c1	
6.36		COc1ccc(-c2cccc(COc3ccc([C@H](CC(=O)O)c4nccn4C)cc3)c2)cc1	
6.16		Cn1ccnc1[C@@H](CC(=O)O)c1ccc(OCc2cccc(-c3ccccc3C#N)c2)cc1	
6.95	4.21	Cn1ccnc1[C@@H](CC(=O)O)c1ccc(OCc2cccc(-c3ccccc3OC(F)(F)F)c2)cc1	
7.32	4.19	CCc1ccccc1-c1cccc(COc2ccc([C@H](CC(=O)O)c3nccn3C)cc2)c1	
7.37	4.05	Cc1ccccc1-c1cccc(COc2ccc([C@H](CC(=O)O)c3nccn3C)cc2)c1	Ratio EC50 [4]: 2
7.01	5.01	Cc1cc(Cl)ccc1-c1cc(COc2ccc([C@H](CC(=O)O)c3nccn3C)cc2)ccc1C	
